From ChEMBL document CHEMBL4118259, “Synthesis of sulfadiazinyl acyl/aryl thiourea derivatives as calf intestinal alkaline phosphatase inhibitors, pharmacokinetic properties, lead optimization, Lineweaver-Burk plot evaluation and binding analysis” (Bioorg Med Chem, 2018) come the findings set out here.

Activity calls are given as the source filed them. The calls are words filed in the database; no cut-off is given here.

A short description of this test: Antioxidant activity assessed as DPPH radical scavenging activity at 100 ug/ml measured after 30 mins. In kind it is functional. The essentials: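 DPPH radical scavenging with compounds at 100 µg/mL; mixture incubated at room temperature for 30 min, absorbance read at 517 nm; ascorbic acid as reference inhibitor; percentage activity given as mean ± SEM.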
Consider `O=C(NC(=S)Nc1ccc(S(=O)(=O)Nc2ncccn2)cc1)c1cc([N+](=O)[O-])cc([N+](=O)[O-])c1`, for which the result was Active. Take `O=C(NC(=S)Nc1ccc(S(=O)(=O)Nc2ncccn2)cc1)c1ccc(F)cc1`: the outcome was inactive. For `CCCCCCCC(=O)NC(=S)Nc1ccc(S(=O)(=O)Nc2ncccn2)cc1`, the result was inactive. Then `O=C(NC(=S)Nc1ccc(S(=O)(=O)Nc2ncccn2)cc1)c1ccccc1Cl`, with “inactive”.

For `O=C1O[C@H]([C@@H](O)CO)C(O)=C1O`, the outcome was Active. Then `O=C(NC(=S)Nc1ccc(S(=O)(=O)Nc2ncccn2)cc1)c1ccc(Cl)cc1Cl`, with “Active”.

For `CCCC(=O)NC(=S)Nc1ccc(S(=O)(=O)Nc2ncccn2)cc1`, the result was inactive. Regarding `COc1ccc(C(=O)NC(=S)Nc2ccc(S(=O)(=O)Nc3ncccn3)cc2)cc1`, the result was inactive. As for `CC(=O)NC(=S)Nc1ccc(S(=O)(=O)Nc2ncccn2)cc1`, the result was inactive. Then `CCCCCCC(=O)NC(=S)Nc1ccc(S(=O)(=O)Nc2ncccn2)cc1`, with “inactive”; and `O=C(NC(=S)Nc1ccc(S(=O)(=O)Nc2ncccn2)cc1)c1ccc(Cl)cc1`, with “inactive”.
